# Measured values: PubChem BioAssay
# Calls of active or inactive are those of the source.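 Rule for the calls, unless noted: active = viability at or under a set limit in both replicates, limit being median viability minus 3 SD (cut at about 48% in these data, passing the limit was not always enough); inconclusive = at or under the limit in just one replicate; inactive = at or above the limit in both replicates.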
# How the values were obtained:
# [1] = SK-BR-3 cell growth inhibitors, pilot screen, 24 h, human (AID 572;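 active = viability at or below 10% of carrier control in both of two separate runs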;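 note: compound exposure lasted between 18 and 24 h rather than exactly 24 h; 100% = carrier-treated control wells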); settings: SK-BR-3 viability, CellTiter-Glo luminescence, at 10 µM, stronger effect = lower value
# [2] = HUVEC growth inhibition – cell-based, human, primary screen (AID 575;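 active = viability at or below 30% in both replicate assays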;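 note: 100% = median of untreated cell wells with 0.1% DMSO on each plate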); settings: HUVEC proliferation, CellTiter-Glo luminescence, 72 h; at 10 µM; stronger effect = lower value
# Summary of the method: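 Assay system: Primary human umbilical vein endothelial cells | Quantity: 1250 cells per well | Medium: Supplemented EBM, 2% fetal bovine serum | Detection: CellTiter-Glo luminescence measuring cellular ATP | Read-out: % viability vs DMSO wells | Plate: Collagen-coated 384-well format | Times: 72 h exposure, 37 °C, 5% CO2, 30 min RT equilibration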
# [3] = growth inhibitors of H69AR lung tumor, primary screen, human, duplicate replicates (AID 580); settings: H69AR lung tumor cells viability, ATP luminescence, 72 h; at 10 µM; stronger effect = lower value;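 note: 100% = mean luminescence of untreated wells and 0% = no signal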
# [4] = reversal of MRP1-mediated doxorubicin resistance, pilot screen, H69AR cells, doxorubicin co-treatment (AID 601;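 active = viability loss from added drug above about 55%, and viability with drug at most 40%, in both replicates, limit read from the data, passing the limit was not always enough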); settings: CellTiter-Glo, 72 h, at 10 µM; for differential viability (reversal): stronger effect = higher value
# [5] = 384-well plate pilot, post-Golgi transport modulator project, inhibition of yeast transport mutant growth (AID 636; in the data active = inhibition above about 31%); settings: absorbance 615 nm, about 18 h, stronger effect = higher value
# [6] = growth suppression of yeast trafficking mutant, preliminary HTS, modulators of trafficking downstream of Golgi apparatus project, 1536-format plate, OD 615 nm (AID 637; in the data active = inhibition above about 30%); settings: yeast transport mutant growth, absorbance 615 nm, 18 h; stronger effect = higher value
# [7] = H69AR cells + 2 uM doxorubicin, measured here: viability with 2 uM doxorubicin, stronger effect = lower value
# [8] = H69AR cells, compound alone cytotoxicity
Structure (SMILES),viability [1],viability [2],viability [3],differential viability (reversal) ([4]; H69AR cells + 2 uM doxorubicin),"viability [4, 7] [%]","viability [4, 8] [%]",inhibition [5],inhibition [6]
CCCc1nc(NCc2ccncc2)c2nnn(Cc3ccccc3F)c2n1,99% (inactive),107% (inactive),54.5% (inactive),8.61% (inactive),45.9,54.5,-1.37% (inactive),-3.39% (inactive)
COc1ccc(OC)c(Nc2nc(-c3sc(N)nc3C)cs2)c1,97% (inactive),55.3% (inactive),78% (inactive),2.88% (inactive),75.1,78,-6.49% (inactive),-0.91% (inactive)
C[C@]12CC[C@@H]3c4ccc(O)cc4C(=O)C[C@H]3[C@@H]1CC[C@@H]2O,103% (inactive),89.2% (inactive),80.6% (inactive),2.45% (inactive),78.2,80.6,-0.39% (inactive),2.67% (inactive)
CCCCC[C@H](O)/C=C/C1=C(CCCCCCC(=O)O)C(=O)CC1,109% (inactive),75.2% (inactive),92.5% (inactive),-9.49% (inactive),102,92.5,-0.26% (inactive),-1.17% (inactive)
CCC(=O)Nc1nn(C)c2nc3c(C)cccc3cc12,92% (inactive),105% (inactive),104% (inactive),17.2% (inactive),86.4,104,-3.47% (inactive),-4.18% (inactive)
O=C(CN(c1ccc(F)cc1)S(=O)(=O)c1ccc2c(c1)OCCO2)Nc1cccnc1,77% (inactive),89.5% (inactive),100% (inactive),-0.85% (inactive),101,100,-8.77% (inactive),-3.82% (inactive)
O=C(c1ccco1)N1CCN(CCCCN2C(=O)c3ccccc3C2=O)CC1,102% (inactive),90.5% (inactive),79.9% (inactive),-12.3% (inactive),92.2,79.9,-1.04% (inactive),0.32% (inactive)
CC(=O)Nc1nnc(S(N)(=O)=O)s1,95% (inactive),88.7% (inactive),109% (inactive),24.6% (inactive),84.6,109,-1.82% (inactive),3.33% (inactive)
CCCCc1c(O)nc(SCC(=O)Nc2ccc3c(c2)CCC3)[nH]c1=O,96% (inactive),79.7% (inactive),94.8% (inactive),10.9% (inactive),83.9,94.8,-3.73% (inactive),-2.91% (inactive)
CC(COc1ccccc1)N(CCCl)Cc1ccccc1 (centres undefined),107% (inactive),78.2% (inactive),56.1% (inactive),9.34% (inactive),46.7,56.1,-0.65% (inactive),-3.33% (inactive)
COc1cccc(-c2nnn(CC(=O)O)n2)c1,149% (inactive),100% (inactive),91% (inactive),1.7% (inactive),89.3,91,-1.43% (inactive),1.97% (inactive)
N#Cc1c(N)n(CCOC(=O)c2cccc(Br)c2)c2nc3ccccc3nc12,111% (inactive),75.6% (inactive),96.4% (inactive),3.64% (inactive),92.8,96.4,-10.1% (inactive),3.55% (inactive)
COc1ccc(CNc2nc3nc(C)c(Cl)c(C)n3n2)cc1OC,97% (inactive),104% (inactive),92.6% (inactive),3.22% (inactive),89.4,92.6,-6.35% (inactive),-6.73% (inactive)
